Compound activity (PubChem)
Rows were chosen to be rich in hits. Some 3.4% of all compounds tested hit in one or more screens of this group.
IMP-1 inhibitor: IMP-1 metallo-beta-lactamase inhibitors, primary screen, biochemical, epi-absorbance readout, Pseudomonas aeruginosa enzyme; metallo-beta-lactamase IMP-1 (Pseudomonas aeruginosa); purified IMP-1, nitrocefin hydrolysis, epi-absorbance fluorescence; inhibition, % at 5.6 µM; 290,000 compounds, 0.45% hits; AID 1556, 2009;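 active = inhibition above the mean plus 3 SD of all compounds in the same screening run, cut at about 4.5% in these data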;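 note: 0% = IMP-1 with DMSO and 100% = DMSO wells lacking enzyme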
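System: Purified recombinant IMP-1 metallo-beta-lactamase enzyme | Measured by: Fluorescence quenching readout, ex 480/em 530 nm | Replication: Singlicate | Incubation: 15 min preincubation plus 25 min reaction at 25 °C | Evaluation: Percent inhibition from optical density relative to buffer-blank wells | Benchmarks: DMSO with and without IMP-1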
MEKK2 mut-MEK5: MEK5 binding signal on mutant MEKK2 PB1, primary screen, biochemical, multiplex bead flow cytometry, Alexa488-MEK5. percent response, % at 10 µM. 290,000 compounds, 0.35% hits. Alexa488-MEK5 binding to MEKK2 mutant. AID 1530, 2009; in the data active = percent response above about 24%, passing the limit was not always enough
MEKK3 PB1 HTS: modulators of MEKK3-MEK5 PB1 binding, primary screen, biochemical, wildtype MEKK3, multiplex bead flow cytometry, Alexa488-MEK5; 290,000 compounds, 1.4% hits; Mitogen-activated protein kinase kinase kinase 3 (Homo sapiens), Q99759; binding response (% of control), % at 10 µM; bead-based flow cytometry, Alexa488-MEK5 binding to MEKK3; actives lie on both sides; 0 = blocked by unlabeled MEK5, 100 = vehicle;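 active = binding response more than 3 SD above or below the average of its plate-row segment, actives on both sides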;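 note: Alexa488 bead fluorescence after subtracting the streptavidin-only scavenger bead signal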
Target sequence (Q99759 whole entry, looked up): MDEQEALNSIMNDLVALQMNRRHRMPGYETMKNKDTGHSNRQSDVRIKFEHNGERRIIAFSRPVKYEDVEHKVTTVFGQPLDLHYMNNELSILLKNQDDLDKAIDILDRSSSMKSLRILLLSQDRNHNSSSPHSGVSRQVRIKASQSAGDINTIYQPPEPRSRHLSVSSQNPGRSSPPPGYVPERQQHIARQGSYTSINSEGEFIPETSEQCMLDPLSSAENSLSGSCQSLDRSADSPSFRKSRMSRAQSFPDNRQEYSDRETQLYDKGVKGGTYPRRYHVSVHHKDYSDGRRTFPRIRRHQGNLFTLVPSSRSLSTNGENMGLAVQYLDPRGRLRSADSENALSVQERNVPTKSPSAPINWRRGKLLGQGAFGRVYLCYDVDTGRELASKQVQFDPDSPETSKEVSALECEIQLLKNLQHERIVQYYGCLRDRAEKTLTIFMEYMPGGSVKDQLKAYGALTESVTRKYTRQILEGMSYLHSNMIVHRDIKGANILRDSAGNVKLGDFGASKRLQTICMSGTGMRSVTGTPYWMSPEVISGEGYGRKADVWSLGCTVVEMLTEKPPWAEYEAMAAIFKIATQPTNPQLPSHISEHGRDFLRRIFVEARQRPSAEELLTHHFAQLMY
VIM-2 inh: VIM-2 metallo-beta-lactamase inhibitors, primary screen, biochemical, epi-absorbance readout, Pseudomonas aeruginosa enzyme. purified VIM-2, nitrocefin hydrolysis, epi-absorbance fluorescence. inhibition, % at 5.6 µM. 290,000 compounds, 0.89% hits. AID 1527, 2009;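 active = inhibition above the mean of all tested compounds plus 3 SD, cutoff set per screening run, cut at about 7.5% in these data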;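 note: red hydrolysis product quenches plate fluorescence so inhibitors raise well fluorescence; 0% = enzyme with DMSO and 100% = DMSO without enzyme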
MEKK2wt PB1 HTS: modulators of MEK5 binding to wildtype MEKK2, primary screen, biochemical, multiplex bead flow cytometry, Alexa488-MEK5; Mitogen-activated protein kinase kinase kinase 2 (Homo sapiens), Q9Y2U5; binding response (% of control), % at 10 µM; Alexa488-MEK5 binding to MEKK2 WT; actives lie on both sides; 290,000 compounds, 1.1% hits; in the data active = binding response below about 67% or above about 130%
MEKK2wt confirm: modulators of MEK5 binding to wildtype MEKK2, confirmation, biochemical, single concentration, multiplex bead flow cytometry. Alexa488-MEK5 binding to MEKK2 WT; actives lie on both sides. shares compounds with MEKK3 PB1 HTS. AID 1892, 2009. 5,900 compounds, 2.4% hits. binding response (% of control), % at 10 µM; in the data active = binding response below about 16% or above about 210%; inactive = in between
MEKK2mut-MEK5: mutant MEKK2 PB1-MEK5 binding signal retest – biochemical, single concentration, multiplex bead flow cytometry, confirmation. shares compounds with MEKK3 PB1 HTS. Alexa488-MEK5 binding to MEKK2 mutant. percent response, % at 10 µM. 5,900 compounds, 2% hits. AID 1893, 2009; in the data active = percent response mostly above about 71%, no sharp cut-off; inactive = mostly below about 38%;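 note: higher means compound restores mutant binding toward wildtype level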
MEKK3-MEK5 inh: MEKK3 wild-type PB1 binding to MEK5, inhibitors, confirmation, biochemical, bead multiplex flow cytometry, single concentration, wildtype. shares compounds with MEKK3 PB1 HTS. Alexa488-MEK5 binding to MEKK3; stronger effect = lower value. binding response (% of control), % at 10 µM. 5,900 compounds, 1.8% hits. AID 1894, 2009;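 active = binding response below 72% of control, or above a set upper limit, though filed actives all read lower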;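 note: 100% = DMSO only wells and 0% = binding blocked by excess unlabeled MEK5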
* = called active by the depositor; . = not tested or not shown; [ ] = another dose, or the depositor's remark.

SMILES	IMP-1 inhibitor	MEKK2 mut-MEK5	MEKK3 PB1 HTS	VIM-2 inh	MEKK2wt PB1 HTS	MEKK2wt confirm	MEKK2mut-MEK5	MEKK3-MEK5 inh
CC(C(=O)NCc1cccc(Cl)c1)N1C(=O)c2ccccc2C1=O (configuration not stated)	-1	2	102	-1	99	.	.	.
O=Cc1c(NCCN2CCOCC2)c2ccccc2[nH]c1=O	0	-6	87	1	88	.	.	.
CCOc1ccc(Nc2nc(NCC3CCCO3)c3ccccc3n2)cc1 (configuration not stated)	-1	-8	103	1	166*	170	14	100
C/C(=N\NC(=O)c1ccc(Cl)c(S(=O)(=O)Nc2ccccc2Cl)c1)c1ccncc1	-2	2	145*	-2	106	99	3	100
CCCCn1cc(SCC(=O)O)c2ccccc21	-9	-21	-1.0*[inhibitor]	-1	-1.0*[inhibitor]	101	0	102
O=C(CSCc1c(Cl)cccc1Cl)Nc1ccccc1-c1ccccc1	-3	0	102	0	99	.	.	.
CN(Cc1ccccc1O)CC1CCCN(CCc2ccc(Cl)cc2)C1 (configuration not stated)	-2	11	105	-2	126	.	.	.
O=C(COc1cc(O)c2c(=O)cc(-c3ccccc3)oc2c1)c1ccc(F)cc1	-2	-10	86	-2	90	.	.	.
COc1cc(O)c(C(CCN2CCOCC2)c2cc(OC)c(OC)c(OC)c2)c(OC)c1 (configuration not stated)	.	3	119	.	142*	98	-8	97
Cc1ccc(CN(Cc2cc3cc4c(cc3[nH]c2=O)OCCO4)Cc2nnnn2Cc2ccco2)cc1	4	5	107	1	106	.	.	.
C#CCOCCOCCOCCNc1nc(N2CCN(C(=O)C(Cc3ccc(O)cc3)n3cc(C(N)CC(C)C)nn3)CC2)nc(N2CCN(C(=O)C(Cc3cc4ccccc4[nH]3)n3cc(C(N)C(C)CC)nn3)CC2)n1 (configuration not stated)	-2	118*	111	-3	239*	237*	89*	106
CCOC(=O)N1CCN(S(=O)(=O)c2ccc(C(=O)N(CCCN(C)C)c3nc4ccc(CC)cc4s3)cc2)CC1	-1	19	102	-1	133	.	.	.
COc1ccccc1-n1c(-c2ccccc2)c[nH]c1=S	-2	-21	49*[inhibitor]	0	65	87	-5	88
O=C(O)c1cc2cc(OCc3ccccc3)ccc2[nH]1	-1	2	107	3	104	.	.	.
Nc1nc(-c2cccc(NS(=O)(=O)c3ccccc3)c2)cs1	-5	-12	82*[inhibitor]	-2	85	96	-7	99
Cc1cccc(N2C(=O)c3cccc4cccc(c34)C2=O)c1	-3	6	102	-3	100	.	.	.
COCCCN=Cc1c(C)[nH]n(-c2ccc(Br)c(C)c2)c1=O	-1	4	102	-2	102	.	.	.
COc1ccc(/C=C/c2noc(-c3ccccc3O)n2)cc1	-3	0	131*	-2	106	94	0	98
COc1ccc(S(=O)(=O)Nc2cccc(N(C)S(C)(=O)=O)c2)cc1C	-2	11	97	-3	90	.	.	.
O=C(Nc1ccc(F)cc1)Nc1ccc(Oc2ncnc3cc(Cl)ccc23)nc1	-3	-33	69*[inhibitor]	-2	75	104	2	102
CN(C)c1ccc(C(CN)c2c[nH]c3ccccc23)cc1 (configuration not stated)	-3	0	69*[inhibitor]	-2	110	131	18	97
